Assay results of several laboratories.
Each line is one published result; the experiments were not run side by side.
Target: Serine/threonine-protein kinase SIK2 (SIK2, Homo sapiens, UniProt Q9H0K1)

| Structure (SMILES) | assay | conditions | remaining binding [%] |
| --- | --- | --- | --- |
| CC(=O)Nc1c(C(C)=O)c(=O)n(C)c2nc(-c3ccc(Cl)cc3Cl)c(-c3ccc(Cl)cc3)cc12 | cell-free assay, competition with immobilised ligand | 1 µM | 100 |
| C[C@@H](c1ccc(-n2cnc3c(N)ncnc32)cc1)N1CCc2nn(C)c(Cc3ccccc3)c2C1=O | binding, competition with immobilised ligand | 0.1 µM | 73 |
| Cc1cnc(Nc2ccc(C(=O)N3CCC(N4CCCC4)CC3)cc2)nc1-c1cc2ccccc2s1 | binding, competition with immobilised ligand | 1 µM | 16 |
| F[C@@H]1CCN(c2nccc(-c3cnn4ncccc34)n2)C1 | binding | 1 µM | 100 |
| N#Cc1ccc(Nc2ccc3[nH]c(=O)[nH]c3c2)c(Cl)c1 | cell-free assay, competition with immobilised ligand | 1 µM | 100 |
| COc1cnc(Nc2cccc(S(N)(=O)=O)c2)nc1N1CCN(c2ccccc2)C(=O)C1 | binding, competition with immobilised ligand | 1 µM | 92 |
| CN(c1nccc(-c2cnn3ncccc23)n1)C1CC1 | binding | 1 µM | 100 |
| O=C(Nc1c[nH]nc1C(=O)NC1CCNCC1)c1cc(F)cc(F)c1 | binding, competition with immobilised ligand | 1 µM | 100 |
| CN(CCCC(F)(F)F)c1nccc(-c2cnn3ncccc23)n1 | binding | 1 µM | 99 |
| O=C(c1ccc(Nc2ncc(Cl)c(-c3cc4ccccc4s3)n2)cc1)N1CCC(N2CCCC2)CC1 | binding, competition with immobilised ligand | 1 µM | 27 |
| CN(C)c1ncc(F)c(-c2cnn3ncccc23)n1 | binding | 1 µM | 100 |
| COc1ccc2c(c1)O[C@@H](c1ccc(OC)c(OC)c1)C[C@H]2NC(=O)C1(c2ccc3c(c2)OC(F)(F)O3)CC1 | cell-free assay, competition with immobilised ligand | 1 µM | 95 |
| CC1CCCN1c1nccc(-c2cnn3ncccc23)n1 (stereo not shown) | binding | 1 µM | 90 |
| C=CC(=O)N1CCC(C(=O)NCC(=O)N2CCN(c3nc(-c4cnc(N)nc4C(F)F)nc(N4CCOCC4)n3)CC2)CC1 | binding, competition with immobilised ligand | 1 µM | 96 |
| CN1CCN(c2cnc3c(C4CCN(C(=O)c5ccc(OC(F)(F)F)cc5N)CC4)ncnc3c2)CC1 | cell-free assay, competition with immobilised ligand | 1 µM | 100 |
| O=C(c1ccc(Nc2nccc(-c3cc4ccccc4s3)n2)cc1)N1CCC(N2CCCC2)CC1 | binding, competition with immobilised ligand | 1 µM | 45 |
| COCCOc1nc(-c2ccc(Cl)nc2)nc2c1CN(C(=O)c1ncn3ccccc13)CC2 | cell-free assay, competition with immobilised ligand | 0.1 µM | 100 |
| COc1cnc(Nc2cccc(S(N)(=O)=O)c2)nc1N1CCN(c2ccccc2)CC1 | binding, competition with immobilised ligand | 1 µM | 100 |
| CNC(=O)c1ccc(Nc2ncc(C(F)(F)F)c(NCc3nccnc3N(C)S(C)(=O)=O)n2)cc1 | cell-free assay, competition with immobilised ligand | 0.1 µM | 100 |
| COc1ccnn2ncc(-c3ccnc(N(C)C)n3)c12 | binding | 1 µM | 92 |
| O=S(=O)(NC1CCC(c2cc(F)ccc2F)(S(=O)(=O)c2ccc(Cl)cc2)CC1)C(F)(F)F (stereo not shown) | cell-free assay, competition with immobilised ligand | 1 µM | 100 |
| N[C@H]1CCN(c2nccc(-c3cnn4ncccc34)n2)C1 | binding | 1 µM | 87 |
